This is an account of results in PubChem BioAssay.

Activity calls are given as the source filed them.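 Rule for the calls, unless noted: active = fluorescence slope higher than the sample average by over 3 SD (cut at about -0.22 in these data, passing the limit was not always enough); inactive = the rest.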

Assay [1] is described as follows: inhibitors of TNFa-induced NFkB p65 translocation, primary screen, imaging, HUVEC, MLSMR starter and 10KST1 sets (AID 438;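 active = inhibition above 20% together with a positive visual image hit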;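 note: compound added about 3h40 before a 20 min TNFalpha stimulation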;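 for inhibition: signal is the nuclear over cytoplasmic p65 intensity ratio per well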). As to conditions: HUVEC TNFa-induced p65 nuclear translocation; cell count: measured here: nuclei count (cytotoxicity indicator), at 2.08 µM; inhibition: at 2 µM, stronger effect = higher value, 0% TNFa-plus-vehicle, 100% no-TNFa wells.
The nature of assay [2]: inhibitors of mutant huntingtin aggregation, primary screen, imaging, exon1htt(103Q)mCFP cells, high-content imaging (AID 483;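 active = visual image review flags a hit and inhibition of aggregation exceeds 20%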;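 note: compound exposure lasted 3 days before fixation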;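 for nuclei count: percent of the per-plate median nuclei count of sample wells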). Conditions: exon1htt(103Q)mCFP cell line, aggregate imaging, at 2 µM; inhibition of aggregation: stronger effect = higher value; nuclei count: measured here: cell count, toxicity.
Assay [3] can be described thus: inhibitors of E-selectin induction by TNFa, primary screen, imaging, HUVEC, immunofluorescence, MLSMR starter and 10KST1 sets (AID 487;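 active = visually confirmed hit in the image check and inhibition above 20%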;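 for inhibition: signal is fraction of cell area covered by stained E-selectin grains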;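 for nuclei count: 100% = median nuclei count of all wells on the same plate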). Conditions: HUVEC TNFalpha-induced E-selectin immunofluorescence imaging, at 2 µM; inhibition: stronger effect = higher value; nuclei count: measured here: cell number, toxicity.
The target in assay [4] is Voltage-gated potassium channel subunit beta-2 (Rattus norvegicus) (UniProt P62483). Briefly: KvBeta enzyme negative modulators, primary screen, biochemical, NADPH fluorescence (AID 622).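 Note: slope of raw intensity against log time taken from 70 to 1610 s.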 Conditions: recombinant KvBeta, 4-cyanobenzaldehyde reduction, at 10 µM, stronger effect = higher value.
Chain of Voltage-gated potassium channel subunit beta-2 (Rattus norvegicus) (P62483 whole entry, looked up): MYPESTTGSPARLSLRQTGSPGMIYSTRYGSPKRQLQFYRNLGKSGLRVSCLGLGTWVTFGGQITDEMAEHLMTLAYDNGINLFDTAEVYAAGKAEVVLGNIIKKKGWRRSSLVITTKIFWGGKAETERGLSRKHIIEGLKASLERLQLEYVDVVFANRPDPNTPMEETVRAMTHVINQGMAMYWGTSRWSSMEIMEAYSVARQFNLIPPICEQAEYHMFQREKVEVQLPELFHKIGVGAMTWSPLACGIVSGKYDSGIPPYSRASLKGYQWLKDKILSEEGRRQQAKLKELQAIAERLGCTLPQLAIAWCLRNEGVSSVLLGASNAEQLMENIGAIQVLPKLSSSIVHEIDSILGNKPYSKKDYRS
Assay [5] has the same target. The assay is described as follows: KvBeta positive modulators, primary screen, biochemical, NADPH fluorescence (AID 623;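 active = NADPH fluorescence slope more negative than the mean of all samples by about 3 SD, 99.7% confidence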;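 note: fluorescence intensity change per second fitted from 20 to 320 s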). As to conditions: Recombinant KvBeta, NADPH fluorescence decrease slope, 10 min; at 10 µM; stronger effect = lower value.
For assay [6], the target named is Muscarinic acetylcholine receptor M4 (Homo sapiens) (UniProt P08173). Briefly: compounds altering M4/GIRK thallium flux, either direction, primary screen, M4 allosteric agonist project, cell-based, HEK293 M4/GIRK, BTC-AM (AID 625;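 active = fluorescence slope after compound addition differing from the mean of all tested samples at 99.7% confidence, mostly higher but some lower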;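 note: thallium influx through GIRK channels coupled to M4 in HEK293 cells with BTC-AM dye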). As to conditions: at 10 µM, actives lie on both sides. Summed up:
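assay system = HEK293 cells with M4 receptor and GIRK channels | medium = pH 7.3 thallium assay buffer | doses = 10 µM final, single point | timing = cells overnight at 37 °C, BTC-AM loading 1 h, reads 2 min total | signal = BTC-AM fluorescence, 1 Hz kinetic reads | read-out = post-addition slope, 15–24 s, of baseline-normalized fluorescence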

Assay [7] is described as follows: inhibitors of Sendai virus-induced IRF3 signaling, primary screen, TLR/RLR signaling modifier project, cell-based, Sendai virus stimulus, luciferase, 10K MLSCN set (AID 602276;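 active = inhibition at or above 50% at 10 µM; inactive = inhibition below 50%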;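 note: firefly luciferase from ISG56 promoter only with Renilla not read in this screen; 0% = Sendai virus plus DMSO and 100% = medium plus DMSO without virus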). As to conditions: HEK293 RL24 IRF3 luciferase reporter, at 10 µM, stronger effect = higher value.
Assay [8] is described as follows: inhibitors of poly I:C-induced TLR3 signaling, primary screen, cell-based, poly I:C stimulus, luciferase, 10K MLSCN set (AID 602277;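 active = inhibition of the reporter signal at or above 50%; inactive = inhibition below 50%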). As to conditions: HEK293-TLR3 RL24 IRF3 luciferase reporter, at 10 µM, stronger effect = higher value.

Chain of Muscarinic acetylcholine receptor M4 (Homo sapiens) (P08173 whole entry, looked up): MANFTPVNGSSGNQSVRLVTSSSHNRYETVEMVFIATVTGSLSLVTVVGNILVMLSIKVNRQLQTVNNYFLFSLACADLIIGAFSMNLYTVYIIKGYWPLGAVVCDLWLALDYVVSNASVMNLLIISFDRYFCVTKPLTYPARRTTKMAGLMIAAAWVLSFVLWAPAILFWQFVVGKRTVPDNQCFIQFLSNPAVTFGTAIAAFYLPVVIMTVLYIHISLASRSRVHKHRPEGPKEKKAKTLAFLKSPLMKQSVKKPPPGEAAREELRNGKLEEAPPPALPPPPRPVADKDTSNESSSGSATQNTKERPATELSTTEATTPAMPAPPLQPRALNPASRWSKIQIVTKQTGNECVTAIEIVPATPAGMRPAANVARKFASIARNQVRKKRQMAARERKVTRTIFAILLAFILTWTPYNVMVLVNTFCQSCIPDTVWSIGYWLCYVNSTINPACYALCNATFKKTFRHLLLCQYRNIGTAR

The term inhibition denotes the relative decrease from the control value, in per cent. Take `COC(=O)c1cc(NS(=O)(=O)c2ccc3c(c2)CCC(=O)N3)cc(C(=O)OC)c1`: the cell count in assay [1] amounted to 384. For the same molecule, the inhibition in assay [1] was -2.9% (inactive); in assay [3], -255% (inactive); in assay [7], -11.6% (inactive); in assay [8] it was 79.6% (active). Besides, the inhibition of aggregation in assay [2] is -24.1% (inactive). For the same molecule, the nuclei count in assay [2] was 108%; in assay [3] it was 115%. Also, the fluorescence slope is -0.464 (inactive) in assay [4] and 0.00663 (inactive) in assay [6]. Further, in assay [5], the NADPH fluorescence slope was 2.6e-05 (inactive).
Take `COc1ccccc1-c1coc2c(CN3CCN(CCO)CC3)c(O)ccc2c1=O`: in assay [1], the cell count came out at 615. The inhibition in assay [1] is -0.2% (inactive); in assay [3], -16% (inactive); in assay [7], 12.9% (inactive); in assay [8] it was 5.54% (inactive). The inhibition of aggregation in assay [2] was -9.4% (inactive). For the same molecule, the nuclei count in assay [2] was 102%; in assay [3], 105%. The fluorescence slope in assay [4] is -0.027 (active); in assay [6], 0.0043 (inactive). In addition, the NADPH fluorescence slope in assay [5] is 5.8e-06 (inactive).
Consider `COC(=O)c1c(NC(=O)c2ccc(S(=O)(=O)N3CCOCC3)cc2)sc2c1CCN(C)C2`, for which the cell count in assay [1] was 296. The inhibition in assay [1] is -9.1% (inactive); in assay [3], -25.5% (inactive); in assay [7], -9.85% (inactive); in assay [8], 15.9% (inactive). Besides, the inhibition of aggregation in assay [2] was 3% (inactive). Moreover, the nuclei count turned out to be 117% in assay [2] and 114% in assay [3]. The fluorescence slope in assay [4] was -0.483 (inactive); in assay [6], 0.0054 (inactive). Further, the NADPH fluorescence slope in assay [5] was -5.3e-05 (inactive).
Regarding `O=C(c1cccn2c(=O)c3cc(Cl)ccc3nc12)N1CCOCC1`, the cell count in assay [1] is 488. Also, the inhibition was -23.1% (inactive) in assay [1], -117% (inactive) in assay [3], 7.46% (inactive) in assay [7] and 19.6% (inactive) in assay [8]. Moreover, the inhibition of aggregation in assay [2] was 10% (inactive). Also, the nuclei count in assay [2] came out at 106%; in assay [3] it was 140%. For the same molecule, the fluorescence slope is -0.027 (inactive) in assay [4] and 0.00457 (inactive) in assay [6]. The NADPH fluorescence slope in assay [5] is 8.6e-06 (inactive).
For the molecule `CCC1(CC)C(=O)C(C)(C)C(=O)OC1c1cccs1` (stereo not given), the cell count in assay [1] was determined as 750. Further, the inhibition in assay [1] is -8.8% (inactive); in assay [3], -18.3% (inactive); in assay [7] it was 21.5% (inactive); in assay [8], 19.6% (inactive). Also, in assay [2], the inhibition of aggregation is 10.4% (inactive). Besides, the nuclei count in assay [2] came to 91.1%; in assay [3], 110%. The fluorescence slope was -0.454 (inactive) in assay [4] and 0.00495 (inactive) in assay [6]. Also, the NADPH fluorescence slope in assay [5] is -4.2e-05 (inactive).
As to `CN1C(=O)NC(NC(=O)C2CCCCC2)(C(F)(F)F)C1=O` (stereo not given), the cell count in assay [1] was found to be 650. Also, the inhibition in assay [1] is 1.4% (inactive); in assay [3], 3.3% (inactive); in assay [7], 17% (inactive); in assay [8] it was 17.5% (inactive). In assay [2], the inhibition of aggregation was 0.6% (inactive). The nuclei count amounted to 97.1% in assay [2] and 99.5% in assay [3]. Also, the fluorescence slope was -0.579 (inactive) in assay [4] and 0.0049 (inactive) in assay [6]. For the same molecule, in assay [5], the NADPH fluorescence slope was -2.4e-05 (inactive).
For the molecule `Cc1ccc(NS(=O)(=O)c2cn(C)cn2)cc1`, the cell count in assay [1] was found to be 491. Moreover, the inhibition was -0.5% (inactive) in assay [1], 3.6% (inactive) in assay [3], 15.2% (inactive) in assay [7] and 17.6% (inactive) in assay [8]. For the same molecule, in assay [2], the inhibition of aggregation was 7.8% (inactive). Besides, the nuclei count came to 89.1% in assay [2] and 107% in assay [3]. Moreover, the fluorescence slope in assay [4] was -0.44 (inactive); in assay [6] it was 0.00531 (inactive). In addition, the NADPH fluorescence slope in assay [5] was -0.000336 (inactive).
Regarding `Cc1cc2oc(=O)cc(CN3CCN(Cc4ccc5c(c4)OCO5)CC3)c2cc1C`, the cell count in assay [1] worked out at 362. In addition, the inhibition in assay [1] was 6.8% (inactive); in assay [3], -0.8% (inactive); in assay [7], 5.83% (inactive); in assay [8], 27% (inactive). Besides, the inhibition of aggregation in assay [2] was -15.1% (inactive). Besides, the nuclei count is 99.2% in assay [2] and 108% in assay [3]. The fluorescence slope in assay [4] is -0.536 (inactive); in assay [6] it was 0.00603 (inactive). Besides, in assay [5], the NADPH fluorescence slope was -4.3e-05 (inactive).
For the molecule `COc1cccc(Oc2ccc(N)cn2)c1`, in assay [1], the cell count came to 392. For the same molecule, the inhibition in assay [1] was -4.4% (inactive); in assay [3], -126% (inactive); in assay [7] it was -7.7% (inactive); in assay [8], 1.94% (inactive). Also, the inhibition of aggregation in assay [2] was -4.1% (inactive). The nuclei count in assay [2] is 100%; in assay [3], 114%. Besides, the fluorescence slope in assay [4] was -0.537 (inactive); in assay [6], 0.0033 (inactive). Moreover, the NADPH fluorescence slope in assay [5] is -0.000148 (inactive).
Take `CCOC(=O)c1[nH]c2ccccc2c1NC(=O)c1ccco1`: in assay [1], the cell count is 671. Also, the inhibition was -8.6% (inactive) in assay [1], 52.3% (inactive) in assay [3], 17.1% (inactive) in assay [7] and 21.7% (inactive) in assay [8]. For the same molecule, in assay [2], the inhibition of aggregation was 4.2% (inactive). The figures for the nuclei count in assay [2] and in assay [3] were 87.8% and 102%, respectively. Further, the values for the fluorescence slope in assay [4] and in assay [6] were -0.332 (inactive) and 0.00748 (inactive), respectively. Moreover, the NADPH fluorescence slope in assay [5] is -6.5e-05 (inactive).
With `Cc1[nH]n2c(=O)cc(Cc3ccccc3)nc2c1C#N`, the cell count in assay [1] is 786. In addition, the inhibition in assay [1] is -6.7% (inactive); in assay [3] it was -15.8% (inactive); in assay [7] it was 15.1% (inactive); in assay [8], 22% (inactive). In addition, the inhibition of aggregation in assay [2] was 8.8% (inactive). Also, the nuclei count in assay [2] was determined as 106%; in assay [3], 100%. Further, the fluorescence slope is -0.538 (inactive) in assay [4] and 0.00532 (inactive) in assay [6]. Moreover, the NADPH fluorescence slope in assay [5] was -3.6e-05 (inactive).
Regarding `Cc1ccc(Oc2ccc(-c3nc(N)nc(N)n3)cc2)cc1`, in assay [1], the cell count is 366. Moreover, the inhibition is -6% (inactive) in assay [1], -62.6% (inactive) in assay [3], 7.07% (inactive) in assay [7] and 11.6% (inactive) in assay [8]. The inhibition of aggregation in assay [2] was 9% (inactive). Moreover, the nuclei count was 105% in assay [2] and 125% in assay [3]. The fluorescence slope was -0.547 (inactive) in assay [4] and 0.00425 (inactive) in assay [6]. The NADPH fluorescence slope in assay [5] was -2.9e-05 (inactive).
`Cc1cc(NC(=O)c2ccccc2Oc2ccccc2)no1`: in assay [1], the cell count is 708. Further, the inhibition in assay [1] was -0.2% (inactive); in assay [3] it was 23.9% (inactive); in assay [7], 12.4% (inactive); in assay [8], 9.02% (inactive). Moreover, in assay [2], the inhibition of aggregation was 23.9% (inactive). The values for the nuclei count in assay [2] and in assay [3] were 102% and 101%, respectively. In addition, the fluorescence slope in assay [4] was -0.532 (inactive); in assay [6], 0.00465 (inactive). Further, the NADPH fluorescence slope in assay [5] is -6.9e-05 (inactive).
Consider `CCC(=O)N1CCCc2cc(S(=O)(=O)N3CCCc4ccccc43)ccc21`, for which the cell count in assay [1] came to 684. The inhibition in assay [1] was 2.1% (inactive); in assay [3] it was -142% (inactive); in assay [7] it was 20% (inactive); in assay [8], 34% (inactive). Moreover, in assay [2], the inhibition of aggregation was -1.8% (inactive). The nuclei count in assay [2] was 100%; in assay [3], 125%. Besides, the fluorescence slope is -0.552 (inactive) in assay [4] and 0.00501 (inactive) in assay [6]. Moreover, the NADPH fluorescence slope in assay [5] is 3.3e-05 (inactive).
For `O=C(Nc1cccc(C(F)(F)F)c1)c1cccnc1N1CCCC1`, the cell count in assay [1] is 360. For the same molecule, the inhibition in assay [1] was 4.5% (inactive); in assay [3], -32.4% (inactive); in assay [7] it was 16.2% (inactive); in assay [8], 28.2% (inactive). Besides, the inhibition of aggregation in assay [2] was -13% (inactive). Further, the values for the nuclei count in assay [2] and in assay [3] were 105% and 118%, respectively. For the same molecule, the fluorescence slope in assay [4] is -0.531 (inactive); in assay [6], 0.00477 (inactive). Besides, the NADPH fluorescence slope in assay [5] was 2.1e-05 (inactive).
